An excerpt weighted towards active compounds, which were near 4.3% of everything screened.
STAT1 inh: reduces IFN-gamma driven STAT1 reporter signal; 200,000 tested, 0.35% active; NIH 3T3 STAT1-luciferase reporter, luminescence; inhibition, % at 5.5 µM; AID 920;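 active means inhibition above a set limit, the mean inhibition across all tested compounds plus 3 SD, cut at about 34% in these data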;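 further: 0% = IFN-gamma with DMSO and 100% = IFN-gamma with 300 µM nifuroxazide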
STAT3 act: activators of IL-6 induced STAT3 signaling; U3A cells, IL-6 STAT3-luciferase reporter, luminescence; 100% = signal with IL-6 EC80 alone; 190,000 tested, 0.91% active; activation (% of control), % at 5.6 µM; AID 871;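 active means activation above the screen-wide mean of compound activation plus 3 SD, cut at about 130% in these data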;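 further: 0% = background luminescence of wells with medium and substrate only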
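Material: STAT3-luciferase reporter U3A cells; Probe or stimulus: IL-6 (33 ng/mL); Incubation: compound pre-incubation 1 h before IL-6, then 6 h stimulation at 37 °C; Technique: luminescence from STAT3-driven luciferase reporter; Evaluation: % activation versus median of IL-6-stimulated wells; Controls: IL-6-only high control.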
STAT1 act: activators of IFN-gamma induced STAT1 signaling. NIH 3T3 STAT1-luciferase reporter, luminescence; 100% = IFN-gamma alone, no compound. activation (% of control), % at 5.5 µM. 200,000 tested, 2.6% active. AID 932;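 active means activation above the screen-wide mean activation plus 3 SD, cut at about 130% in these data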;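 further: raw ratio to IFN-gamma control signal so 100% means no change and 0% no light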
STAT3 blocker: reduces IL-6 driven STAT3 reporter signal. U3A cells, IL-6 STAT3-luciferase reporter, luminescence; host cell line lacks STAT1. inhibition, % at 5.5 µM. 190,000 tested, 0.89% active;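 active means inhibition above the mean inhibition across all screened compounds plus 3 SD, cut at about 44% in these data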;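 further: 0% = DMSO only wells and 100% = 100 µM nifuroxazide control wells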
* marks the source's active call; other numbers are inactive results.

SMILES	STAT1 inh	STAT3 act	STAT1 act	STAT3 blocker
COc1ccc(N=Cc2nc(-c3ccco3)oc2O)cc1	-39	101	136*	2
COc1nc(-c2ccc(Cl)cc2)ccc1-c1noc(-c2ccco2)n1	-3	98	102	3
Cc1cccc(NC(=O)Cc2noc3ccccc23)c1C	-5	96	104	7
Cc1nn(C(=O)c2ccc3c(c2)OCO3)c(N)c1-c1ccccc1	-27	100	124	6
COc1ccccc1-c1ccc(=O)n(CC(=O)NC2CCc3ccccc32)n1 (centres undefined)	-3	95	101	9
Fc1ccc(Cn2ccc(-c3cnc(-c4ccccc4)s3)n2)cc1	-34	85	131*	24
c1ccc(-c2noc(-c3cccnc3)n2)cc1	-58	97	150*	3
CCC(C)c1ccc(NC(=O)c2cccs2)cc1 (centres undefined)	-33	73	130*	36
Cc1cc(C)n(-c2ccc(C(=O)N3CCC(CO)(Cc4ccccc4)CC3)cc2)n1	11	92	88	11
Cc1ccc(-c2cnn(-c3cccc(C(F)(F)F)c3)c2N)cc1	-42	100	138*	8
CC(C)OC(=O)c1ccc(NC(=O)C2C3CC4OC(=O)C2C4C3)cc1 (centres undefined)	-36	113	133*	-12
O=C(Nc1ccc(F)cc1)N1CCN(c2nc3ccccc3s2)CC1	7	63	93	46*
c1ccc(CCSc2nccn2-c2ccccc2)cc1	-47	109	142*	-5
CCC(=O)Nc1cccc(NC(=O)c2cc3ccccc3o2)c1	-52	97	148*	8
CN(C)S(=O)(=O)Oc1ccc(C(=O)Nc2cccc(Cl)c2)cc1	-48	104	143*	3
COc1ccc2c(CC(=O)Nc3ncc(C)s3)coc2c1	-44	99	141*	7
Cc1nnc2n(c1=O)C(CS(=O)(=O)c1ccc3ccccc3c1)CS2 (centres undefined)	17	103	83	-2
Cc1ccccc1C1NC(=S)NC2=C1C(=O)CCC2 (centres undefined)	-1	104	101	5
CC(/C=N/Nc1nc(C)cc(=O)[nH]1)=C\c1ccccc1	-9	88	109	22
CC(NC(=O)COC(=O)c1ccc(N(C)C)cc1)c1ccccc1 (centres undefined)	-9	97	107	11
CCCn1c(N)cc(=O)n(CCC)c1=O	12	99	88	4
CCOC(=O)C1(CCc2ccccc2)CCN(C(=O)CCn2cncn2)CC1	-46	109	139*	-5
NC(=O)c1c(NC(=O)c2cccnc2)sc2c1CCCC2	-38	80	134*	31
O=C(CCSc1ccccc1)N1CCN(c2ccccc2)CC1	-33	111	131*	-10
Cc1ccc(S(=O)(=O)NCc2cn3c(C)csc3n2)cc1	8	100	93	5
SMILES	STAT1 inh	STAT3 act	STAT1 act	STAT3 blocker
O=C(CCCSc1nnnn1-c1ccccc1)c1ccc(F)cc1	0	93	100	14
CC(=O)c1c(C)[nH]c(C(=O)Nc2ccc(C)cn2)c1C	39*	24	64	90*
Cc1cc(C)n(-c2ccc(C(=O)NC3=NCCS3)cc2)n1	-26	94	124	11
Cc1nn2c(-c3cccc(NC(=O)c4ccco4)c3)nnc2c2ccccc12	-4	81	102	24
Cc1ccc(Nc2nc(N)nc(CSc3nccn3C)n2)cc1	-50	108	146*	-5
COc1ccccc1-c1nc(NC(C)=O)n[nH]1	12	159*	89	-65
CCCc1cc(=O)n2[nH]c(-c3ccccc3)cc2n1	-37	122	134*	-19
CCn1c(O)c(C=Nc2ccccc2)sc1=O	-34	100	130*	6
COc1ccc(Cc2noc(CN3CCCN(C4Cc5ccccc5C4)CC3)n2)cc1OC	-8	110	105	-6
CN(C)S(=O)(=O)c1cccc(C(=O)OCC(=O)Nc2sccc2C#N)c1	-15	134*	113	-40
CCn1c(C(=O)OC)cc2c1ccn2-c1ccc(F)cc1	-48	95	144*	10
CC(C)(C)c1ccc(C(=O)Nc2ccc(NC(=O)C(=O)O)cc2)o1	0	102	98	-1
Nc1nc(-c2nc3ccccc3[nH]2)cs1	-43	86	140*	20
O=C(Nc1ccc2nn(-c3ccccc3)nc2c1)c1ccco1	-34	94	132*	9
CCN(C(=O)COC(=O)c1cccc(NS(=O)(=O)c2ccc(F)c(F)c2)c1)C1CCS(=O)(=O)C1 (centres undefined)	-3	98	103	3
N/C(=N\OC(=O)c1ccc(Cl)cc1Cl)c1cccnc1	-33	87	129*	19
O=C(NCCCN1CCOCC1)c1sc2cc(F)ccc2c1Cl	-11	98	109	4
N/C(=N\OC(=O)c1ccc(Br)cc1)c1ccncc1	-46	92	143*	12
COC(=O)c1sccc1NC(=S)Nc1ccc(F)cc1	11	92	90	12
CC(C)N(C(=O)c1ccc2nc3c4ccccc4c4ccccc4c3nc2c1)C(C)C	3	96	96	8
Cc1ccc(-c2nnc(SCC(C)C)n2C)cc1	-41	102	138*	2
O=C(N/N=C/c1cc2c(cc1Cl)OCO2)c1ccccn1	-38	93	134*	18
CC(C)CCn1cnc2c(cnn2-c2ccc(F)cc2)c1=O	-33	99	130*	2
CCOC(=O)c1ccc(NCc2nc3ccccc3n2C)cc1	-42	97	139*	8
COc1cc(/C=N/NC(=O)c2ccoc2C)ccc1O	-42	88	138*	13
SMILES	STAT1 inh	STAT3 act	STAT1 act	STAT3 blocker
CCOc1ccc(NC(=O)CSc2nc3c([nH]c4ccccc43)c(=O)n2C)cc1	14	134*	86	-29
CCNC(=O)NC(=O)C(C)OC(=O)c1cccn1C (centres undefined)	-3	102	102	5
O=C(N/N=C/c1ccc(-c2ccccc2Cl)o1)c1ccccc1	-42	98	137*	13
Cc1csc(SCC(=O)Nc2ccc3c(c2)OCCO3)n1	-39	93	132*	13
C=CCOc1ccc(/C=N/NC(=O)C(C)Sc2ccccn2)cc1OC (centres undefined)	3	99	97	2
NNc1nc(-c2ccccc2)cs1	-27	126	126	-31
Cc1nc(NC2=NCN(CCN3CCOCC3)CN2)nc2c(C)cccc12	0	176*	100	-89
Cc1ccn2cc(-c3ccc(NC(=O)c4ccco4)cc3)nc2c1	-40	86	135*	16
OC(CN1CCN(c2cccc(C(F)(F)F)c2)CC1)c1c[nH]c2ccccc12 (centres undefined)	7	135*	94	-38
O=C(O)c1cc(N2C(=O)C3C4C=CC(C4)C3C2=O)ccc1N1CCOCC1 (centres undefined)	1	95	98	8
